SENP1 FRET inh: SENP1 (human) catalytic domain inhibition; Q9P0U3; recombinant SENP1 catalytic domain, CyPet-SUMO1-YPet FRET cleavage; inhibition, % at 10 µM; 0.21% of 360,000 active; AID 624204;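 active means inhibition at least 30% at 10 µM, raw YFP signal under a set limit, fluorescence ratio 0.5 to 1.5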;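 further: 0% = enzyme with DMSO and 100% = no enzyme wells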
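Test system: hSENP1 catalytic domain, recombinant; Amount: 20 pM final SENP1 enzyme; Medium: Tris pH 8 buffer plus EDTA, NaCl, BME, BSA, NP40, catalase; Schedule: 50 min enzyme reaction, room temperature, light-protected; Technique: FRET fluorescence in CFP and YFP emission channels; Controls: no-enzyme wells low, DMSO-plus-enzyme wells high control.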
MPTP block: blocks calcium-induced mitochondrial swelling. isolated mouse mitochondria, Ca2+ swelling absorbance, 30 min. inhibition, % at 10 µM. 1.4% of 360,000 active;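 active means inhibition of 50% or more, scaled per plate between neutral and stimulator controls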;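 further: 0% = DMSO wells given calcium and 100% = 1 mM EGTA wells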
EBI2 antag: blocks human EBI2 receptor beta-arrestin signaling. EBI2 beta-arrestin recruitment, luminescence, 7a,25-OHC stimulated. inhibition, % at 5 µM. P32249. 0.81% of 360,000 active; in the data active means inhibition above about 38%;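 further: enzyme fragment complementation signal reports receptor beta-arrestin coupling in cells; 0% = agonist plus DMSO wells and 100% = wells without agonist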
Target sequence (P32249 whole entry, looked up, the tested form may be a part): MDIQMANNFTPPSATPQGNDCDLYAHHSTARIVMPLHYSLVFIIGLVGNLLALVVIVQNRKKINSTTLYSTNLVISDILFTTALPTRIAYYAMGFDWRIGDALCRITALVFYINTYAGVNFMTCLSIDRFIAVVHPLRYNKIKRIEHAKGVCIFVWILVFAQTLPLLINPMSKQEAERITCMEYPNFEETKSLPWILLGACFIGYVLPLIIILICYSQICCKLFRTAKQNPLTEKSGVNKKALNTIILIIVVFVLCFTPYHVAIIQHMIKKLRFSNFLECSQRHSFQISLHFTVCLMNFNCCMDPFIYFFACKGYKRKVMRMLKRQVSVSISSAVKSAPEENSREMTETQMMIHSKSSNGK
GRIN3A LBD mod: modulates the human NR3A ligand-binding domain | AID 1259313 | NR3A LBD differential scanning fluorimetry, Tm shift; 0% = protein alone, 100% = glycine-bound protein | Tm shift relative to glycine control, % at 25 µM | 2.5% of 340,000 active;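 active means melting temperature shift of at least 10% of the positive control shift, at one fixed dose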
Starred values were filed as active, the others as inactive; . = no result shown. A selection: hits, their analogues and other compounds. The true share with any hit is near 4.4%.

SMILES	SENP1 FRET inh	MPTP block	EBI2 antag	GRIN3A LBD mod
CCCN1CCC(NC(=O)Nc2ccc([N+](=O)[O-])cc2)CC1	0.0	2.6	5.8	-1.8
CN(CC(=O)Nc1ccc(Cl)c(C(F)(F)F)c1)C(=O)Cc1c[nH]c2ccccc12	-1.2	0.6	1.3	12.1*
Cc1ccnc(Nc2nc(-c3ccc(O)c(O)c3)cs2)c1	1.1	6.2	0.9	38.5*
COc1ccc2[nH]c3c(c2c1)CCN1C(=O)C(CC(=O)NC(C)(C)C)C[C@H](C(=O)N2CCCCC2)[C@@]31C (stereo partly specified)	-0.3	-1.4	1.4	-0.5
O=C(Nc1c(C(=O)Nc2cccc3ccccc23)cnn1-c1ccccc1)c1ccco1	1.4	0.1	-4.0	-11.2
Cc1ccc(CSc2nnc(-c3ccc(NS(=O)(=O)c4ccccc4)cc3)o2)cc1	2.9	6.8	5.9	16.3*
COc1ccc([N+](=O)[O-])cc1NC(=S)NC(C)=O	0.4	-0.7	-4.0	-3.5
COc1ccc(C(=O)C2CCCN(C(=O)c3cc(C(C)C)no3)C2)cc1F (stereo unspecified)	3.8	1.6	12.8	3.2
CC(C)(c1ccccc1)c1ccc(OCCn2cnc3ccccc3c2=O)cc1	-1.6	1.2	-3.3	21.5*
O=C(O)c1ccc(-n2nc(C(F)(F)F)cc2-c2cccs2)cc1	2.5	0.4	19.0	1.1
COc1cc(SC)ccc1C(=O)NCCOc1ccc(C)c(C)c1	0.3	3.6	14.3	16.4*
O=C(O)c1ccc(N/N=C/C=C/c2ccc([N+](=O)[O-])o2)cc1	77.6*	8.2	6.5	11.6*
O=C(Nc1ccccc1)Nc1ccc2c(c1)CCC2	-0.3	23.3	1.8	11.4*
NC(N)=NS(=O)(=O)c1ccc(NC(=S)NC(=O)/C=C/c2cccs2)cc1	1.9	0.3	-7.7	11.3*
COc1ccc(/C=N\NC(=O)c2cc3c(ccc4ccccc43)o2)cc1O	-3.6	-1.2	9.9	25.4*
CCn1cc(S(=O)(=O)NCCc2ccccc2OC)cn1	1.3	-0.8	-3.6	11.4*
O=C(Nc1nc(-c2ccccc2)c(C(=O)c2ccccc2)s1)c1ccc(S(=O)(=O)N2CCCC2)cc1	-54.1	16.9	13.8	14.4*
CCOC(=O)c1c(C)[nH]c(C)c1S(=O)(=O)N(C)CC(=O)NCc1ccc(F)cc1	-0.8	-1.6	-7.7	1.4
COc1ccc(-n2c(=O)[nH]c3c(C(N)=O)nc(C4CCCCC4)nc32)cc1	3.3	2.9	-7.6	0.7
O=C(COC(=O)c1ccc2[nH]c3c(c2c1)CCCC3)Nc1ccccc1	-61.0	14.0	3.1	21.6*
O=C(CSc1nc2cc3ccccc3cc2[nH]1)Nc1ccc(F)cc1	1.4	47.0	20.3	17.3*
COc1cc2[nH]c(=S)nc(NCc3cccc(Cl)c3)c2cc1OC	-11.7	0.2	-6.5	-14.3
Cc1ccccc1C(=O)Nc1ccc(C(=O)N/N=C/c2ccc(O)c(Br)c2)cc1	3.7	0.2	5.6	28.1*
Cc1ccccc1C(=O)Nc1ccc(C(=O)N/N=C/c2ccc(F)cc2)cc1	-2.7	0.7	6.3	26.0*
Cc1c(C(=O)N/N=C/C(C)C)[nH]c2ccc([N+](=O)[O-])cc12	0.7	47.0	4.4	-0.1
SMILES	SENP1 FRET inh	MPTP block	EBI2 antag	GRIN3A LBD mod
CN(C)S(=O)(=O)c1cccc(C(=O)Nc2cc(S(=O)(=O)N3CCOCC3)ccc2N2CCCC2)c1	-4.2	-2.3	-7.9	0.4
Cc1cc(C)n2c(NC3CCCC3)c(-c3cc4ccccc4o3)nc2n1	-19.7	0.6	-5.1	.
COc1ccc(NC(=O)COC(=O)CCCOc2ccc(Cl)cc2Cl)cc1	1.1	0.6	-7.9	27.2*
CC1(C(=O)OCC(=O)Nc2ccc(C(N)=O)cc2)CC1(Cl)Cl (stereo unspecified)	-0.5	4.9	11.5	0.1
O=C(CCCN1C(=O)/C(=C\c2cccs2)SC1=S)Nc1cccnc1	-2.6	2.3	4.9	13.4*
CCCNC(=O)C1(C)CCCN(Cc2ccsc2)C1 (stereo unspecified)	1.7	0.5	-7.6	.
CCOc1cc(S(=O)(=O)Nc2ccccc2CC)ccc1Cl	1.7	-0.2	0.5	-9.1
NC(=S)N=Nc1c(O)n(CC(=O)Nc2ccccc2)c2ccccc12	2.5	0.7	1.1	-3.4
COc1ccc([C@H]2CC(=O)C=C(c3ccc4[nH]ccc4c3)C2)cc1OC	-7.6	1.5	20.0	-7.5
O=C(N/N=C\c1ccc(-c2cccc(Cl)c2)o1)C(=O)NC1CCCC1	-30.0	4.1	9.7	23.9*
O=C(CN1C(=O)c2cccc3cccc1c23)NCC1CCCO1 (stereo unspecified)	-12.7	0.7	7.0	15.6*
CC(=O)Nc1ccc(-c2csc(Nc3ccccn3)n2)cc1	3.1	0.3	2.3	29.9*
